Test results: ChEMBL document CHEMBL1125636, “L-687,908, a potent hydroxyethylene-containing HIV protease inhibitor” (J Med Chem, 1991)
Converted amounts (≈) assume the structure as drawn. Where a SMILES comes first, the peptide text is derived from it.

How the values were obtained:
[1] = target: Human immunodeficiency virus type 1 protease (Human immunodeficiency virus 1, UniProt Q72874); experiment: Inhibition of HIV-1 protease; type: functional
Summary of the method: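 HIV-1 protease peptide hydrolysis: octapeptide substrate H2N-ValSerGlnAsn(β-naphthyl-Ala)ProIle-Val-OH at 430 μM (Km = 160 μM), enzyme at 0.030 nM; cleavage quantitated by HPLC; IC50 from this readout.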

H9 = experiment: Minimum inhibitory concentration required to prevent HIV infection was determined in H9 human T-lymphoid cell culture; type: functional
Summary of the method: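 H9 human T-lymphoid cells were infected with HIV-1 IIIb at a multiplicity of infection of 1.0%, with no compound present. Compound was added 1 day after infection, predissolved in DMSO and serially diluted in RPMI-1640 with 10% FBS. Medium with fresh compound was replaced every 2–3 days. Cells were harvested at 14 days and scored by immunofluorescence with anti-HIV-1 human serum. MIC was the lowest concentration totally preventing spread beyond the initially infected cells.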

Renin [2] = target: T1, Renin (Rattus norvegicus, UniProt P08424); experiment: Concentration required to inhibit 50% activity of renin was determined; type: functional
T1 sequence (P08424 whole entry): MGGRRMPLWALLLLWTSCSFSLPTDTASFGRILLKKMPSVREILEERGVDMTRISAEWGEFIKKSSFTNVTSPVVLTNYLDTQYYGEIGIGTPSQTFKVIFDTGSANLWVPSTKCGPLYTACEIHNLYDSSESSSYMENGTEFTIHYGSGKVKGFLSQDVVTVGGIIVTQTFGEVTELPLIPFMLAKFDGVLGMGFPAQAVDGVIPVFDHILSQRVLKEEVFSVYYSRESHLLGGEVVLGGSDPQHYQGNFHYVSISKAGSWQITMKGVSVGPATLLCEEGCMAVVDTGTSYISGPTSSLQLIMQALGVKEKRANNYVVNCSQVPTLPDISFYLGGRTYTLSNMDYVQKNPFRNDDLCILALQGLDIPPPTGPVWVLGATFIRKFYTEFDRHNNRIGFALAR
Summary of the method: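 Purified plasma renin, assayed at pH 7.4; IC50 reported.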

Renin [3] = target: T1, Renin; experiment: Concentration required to inhibit 50% activity of plasma renin was determined at pH 7.4; Inactive; type: functional, cell-free

| SMILES | IC50 [1] | MIC (H9) | IC50 (Renin [2]) | IC50 (Renin [3]) |
| --- | --- | --- | --- | --- |
| CC(C)C[C@H](NC(=O)[C@H](C/C=C/c1ccccc1)C[C@H](O)[C@H](Cc1ccccc1)NC(=O)OC(C)(C)C)C(=O)N[C@@H](Cc1ccccc1)C(N)=O | 0.15 nM | 6 µM (≈ 4.19 µg/mL) |  |  |
| CCC(C)C(NC(=O)[C@H](Cc1ccccc1)C[C@H](O)[C@H](Cc1ccccc1)NC(=O)OC(C)(C)C)C(=O)NCc1ccccc1 (stereo partly specified) | 0.71 nM | 1.5 µM (≈ 0.924 µg/mL) |  |  |
| CCC(C)C(NC(=O)[C@H](Cc1ccccc1)C[C@H](O)[C@H](Cc1ccccc1)NC(=O)OC(C)(C)C)C(=O)NCC(O)CO (stereo partly specified) | 0.15 nM | 1.5 µM (≈ 0.9 µg/mL) |  |  |
| CC[C@H](C)[C@H](NC(=O)[C@H](Cc1ccccc1)C[C@H](O)[C@H](Cc1ccccc1)NC(=O)OC(C)(C)C)C(=O)NCc1nc2ccccc2[nH]1 | 0.07 nM | 0.2 µM (≈ 0.131 µg/mL) |  |  |
| CC(C)(C)OC(=O)N[C@@H](Cc1ccccc1)[C@@H](O)C[C@@H](Cc1ccccc1)C(=O)NCc1ccccc1 | 111 nM | > 50 µM |  |  |
| CC(C)C[C@H](NC(=O)[C@H](Cc1ccccc1)C[C@H](O)[C@H](Cc1ccccc1)NC(=O)[C@H](Cc1ccccc1)NC(=O)[C@H](Cc1ccccc1)NC(=O)OC(C)(C)C)C(=O)N[C@@H](Cc1ccccc1)C(N)=O (HELM PEPTIDE1{[CC(C)(C)OC(=O)[*:2]].F.F.[O=C([C@H](Cc1ccccc1)C[C@H](O)[C@H](Cc1ccccc1)N[*:1])[*:2]].L.F.[am]}$$$$V2.0) | 1 nM | 50 µM (≈ 48.4 µg/mL) | 73 nM |  |
| CC(C)C[C@H](NC(=O)[C@H](Cc1ccccc1)C[C@H](O)[C@H](Cc1ccccc1)NC(=O)OC(C)(C)C)C(=O)N[C@@H](Cc1ccccc1)C(N)=O | 0.6 nM | 6 µM (≈ 4.04 µg/mL) |  | > 10 µM |
| CC[C@H](C)[C@H](NC(=O)[C@H](C/C=C/c1ccccc1)C[C@H](O)[C@H](Cc1ccccc1)NC(=O)OC(C)(C)C)C(=O)NCc1nc2ccccc2[nH]1 | 0.03 nM | 0.012 µM (≈ 0.00818 µg/mL) |  |  |
| CC(C)C[C@H](NC(=O)[C@H](Cc1ccccc1)C[C@H](O)[C@H](Cc1ccccc1)NC(=O)CC(C)(C)C)C(=O)N[C@@H](Cc1ccccc1)C(N)=O | 6 nM |  |  |  |
| CC(C)CC(NC(=O)[C@H](Cc1ccccc1)C[C@H](O)[C@H](Cc1ccccc1)NC(=O)OC(C)(C)C)C(N)=O (stereo partly specified) | 12 nM | 6 µM (≈ 3.15 µg/mL) |  |  |
| CC(C)CCNC(=O)[C@H](Cc1ccccc1)C[C@H](O)[C@H](Cc1ccccc1)NC(=O)OC(C)(C)C | 470 nM |  |  |  |
| CC(C)CC(NC(=O)[C@H](Cc1ccccc1)C[C@H](O)[C@H](Cc1ccccc1)NC(=O)OC(C)(C)C)C(=O)NCCc1ccccc1 (stereo partly specified) | 12 nM |  |  |  |
| CC(C)C[C@H](NC(=O)[C@H](Cc1ccccc1)C[C@H](O)[C@H](Cc1ccccc1)NC(=O)[C@H](Cc1ccccc1)NC(=O)OC(C)(C)C)C(=O)N[C@@H](Cc1ccccc1)C(N)=O | 20 nM |  |  |  |
| CC(C)CC(NC(=O)[C@H](Cc1ccccc1)C[C@H](O)[C@H](Cc1ccccc1)NC(=O)OC(C)(C)C)C(=O)NCc1ccccc1 (stereo partly specified) | 1.4 nM | 3 µM (≈ 1.85 µg/mL) |  |  |
